# According to ChEMBL document CHEMBL3044709, “Antimicrobial furostanol saponins from the seeds of Capsicum annuum L. var. acuminatum” (2002):
# Tests used:
# Type in all cases: functional
# [1] = system: Staphylococcus epidermidis; assay: Antimicrobial activity against Staphylococcus epidermidis DSM 1798 after 48 hr by agar dilution method; settings: DSM 1798, 48 h
# Summary of the method: (§1)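 Agar dilution on standard plate count agar: 0.5 mL of a 2-fold serial dilution of sample mixed into 9.5 mL medium, poured into Petri dishes, organism streaked on the surface. Incubated at 28 °C (36 and 48 h). MIC is the lowest tested concentration with no visible growth.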
# Trichoderma viride = assay: Antimicrobial activity against Hypocrea rufa ATCC 28020 after 48 hr by agar dilution method; settings: ATCC 28020, 48 h
# Summary of the method: (§2)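 Fungi tested by agar dilution in malt agar. Serial 2-fold sample dilutions (0.5 mL) were mixed with 9.5 mL medium and plated, then streaked with the organism. Incubation at 28 °C for 36 and 48 h. MIC is the lowest tested concentration without growth.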
# Stutzerimonas stutzeri = assay: Antimicrobial activity against Pseudomonas stutzeri ATCC 962 after 48 hr by agar dilution method; settings: ATCC 962, 48 h; summary of the method: as §1
# [2] = system: Lactiplantibacillus plantarum; assay: Antimicrobial activity against Lactobacillus plantarum DSM 20174 after 48 hr by agar dilution method; settings: DSM 20174, 48 h; summary of the method: as §1
# Bacillus cereus = assay: Antimicrobial activity against Bacillus cereus DSM 345 after 48 hr by agar dilution method; settings: DSM 345, 48 h; summary of the method: as §1
# [3] = system: Lacticaseibacillus rhamnosus; assay: Antimicrobial activity against Lactobacillus rhamnosus DSM 20021 after 48 hr by agar dilution method; settings: DSM 20021, 48 h; summary of the method: as §1
# Escherichia coli [4] = assay: Antimicrobial activity against Escherichia coli ATCC 35346 after 48 hr by agar dilution method; settings: ATCC 35346, 48 h; summary of the method: as §1
# Bacillus subtilis = assay: Antimicrobial activity against Bacillus subtilis DSM 345 after 48 hr by agar dilution method; settings: DSM 345, 48 h; summary of the method: as §1
# Rhizopus arrhizus = assay: Antimicrobial activity against Rhizopus oryzae ATCC 56536 after 48 hr by agar dilution method; settings: ATCC 56536, 48 h; summary of the method: as §2
# Pseudomonas aeruginosa = assay: Antimicrobial activity against Pseudomonas aeruginosa DSM 1117 after 48 hr by agar dilution method; settings: DSM 1117, 48 h; summary of the method: as §1
# Escherichia coli [5] = assay: Antimicrobial activity against Escherichia coli DSM 682 after 48 hr by agar dilution method; settings: DSM 682, 48 h; summary of the method: as §1
# Bacillus licheniformis = assay: Antimicrobial activity against Bacillus licheniformis DSM 13=ATCC 14580 after 48 hr by agar dilution method; settings: DSM 13 = ATCC 14580, 48 h; summary of the method: as §1
# [6] = system: Limosilactobacillus fermentum; assay: Antimicrobial activity against Lactobacillus fermentum DSM 20052 after 48 hr by agar dilution method; settings: DSM 20052, 48 h; summary of the method: as §1
# Penicillium expansum = assay: Antimicrobial activity against Penicillium expansum ATCC 7861 after 48 hr by agar dilution method; settings: ATCC 7861, 48 h; summary of the method: as §2
# Staphylococcus aureus = assay: Antimicrobial activity against Staphylococcus aureus subsp. aureus DSM 346 after 48 hr by agar dilution method; settings: DSM 346, 48 h; summary of the method: as §1
# Micrococcus luteus = assay: Antimicrobial activity against Micrococcus luteus DSM 348 after 48 hr by agar dilution method; settings: DSM 348, 48 h; summary of the method: as §1
# Lacticaseibacillus casei = assay: Antimicrobial activity against Lactobacillus casei DSM 20011 after 48 hr by agar dilution method; settings: DSM 20011, 48 h; summary of the method: as §1
# Enterococcus faecalis = assay: Antimicrobial activity against Enterococcus faecalis DSM 2570 after 48 hr by agar dilution method; settings: DSM 2570, 48 h; summary of the method: as §1
# Setophoma terrestris = assay: Antimicrobial activity against Setophoma terrestris ATCC 11321 after 48 hr by agar dilution method; settings: ATCC 11321, 48 h; summary of the method: as §2
Structure (SMILES),MIC [1] [µg/mL],MIC (Trichoderma viride) [µg/mL],MIC (Stutzerimonas stutzeri) [µg/mL],MIC [2] [µg/mL],MIC (Bacillus cereus) [µg/mL],MIC [3] [µg/mL],MIC (Escherichia coli [4]) [µg/mL],MIC (Bacillus subtilis) [µg/mL],MIC (Rhizopus arrhizus) [µg/mL],MIC (Pseudomonas aeruginosa) [µg/mL],MIC (Escherichia coli [5]) [µg/mL],MIC (Bacillus licheniformis) [µg/mL],MIC [6] [µg/mL],MIC (Penicillium expansum) [µg/mL],MIC (Staphylococcus aureus) [µg/mL],MIC (Micrococcus luteus) [µg/mL],MIC (Lacticaseibacillus casei) [µg/mL],MIC (Enterococcus faecalis) [µg/mL],MIC (Setophoma terrestris) [µg/mL]
C[C@H](CCC1(O)O[C@H]2C[C@H]3[C@@H]4CC[C@H]5C[C@@H](O[C@@H]6O[C@H](CO)[C@H](O[C@@H]7O[C@H](CO)[C@@H](O)[C@H](O[C@@H]8O[C@H](CO)[C@@H](O)[C@H](O)[C@H]8O)[C@H]7O[C@@H]7O[C@H](CO)[C@@H](O)[C@H](O[C@@H]8O[C@H](CO)[C@@H](O)[C@H](O)[C@H]8O)[C@H]7O)[C@H](O)[C@H]6O)[C@H](O)C[C@]5(C)[C@H]4CC[C@]3(C)[C@H]2[C@@H]1C)CO[C@@H]1O[C@H](CO)[C@@H](O)[C@H](O)[C@H]1O (stereo not given in full) [CAPSICOSIDE A],> 1000,> 1000,> 1000,1000,1000,1000,1000,> 1000,1000,> 1000,1000,> 1000,1000,1000,> 1000,> 1000,1000,> 1000,1000
C[C@H](CCC1(O)O[C@H]2C[C@H]3[C@@H]4CC[C@H]5C[C@@H](O[C@@H]6O[C@H](CO)[C@H](O[C@@H]7O[C@H](CO)[C@@H](O)[C@H](O[C@@H]8O[C@H](CO)[C@@H](O)[C@H](O)[C@H]8O)[C@H]7O[C@@H]7O[C@H](CO)[C@@H](O)[C@H](O[C@@H]8O[C@H](CO)[C@@H](O)[C@H](O)[C@H]8O)[C@H]7O)[C@H](O)[C@H]6O)CC[C@]5(C)[C@H]4CC[C@]3(C)[C@H]2[C@@H]1C)CO[C@@H]1O[C@H](CO)[C@@H](O)[C@H](O)[C@H]1O (stereo not given in full) [CAPSICOSIDE G],> 1000,1000,> 1000,1000,1000,1000,1000,> 1000,1000,> 1000,1000,> 1000,1000,1000,> 1000,> 1000,1000,> 1000,1000
C=C[C@](C)(CC/C=C(\C)CC/C=C(\C)CC/C=C(/C)CO[C@@H]1O[C@@H](C)[C@H](O)[C@@H](O[C@@H]2O[C@H](CO[C@@H]3O[C@@H](C)[C@H](O)[C@@H](O)[C@H]3O)[C@@H](O)[C@H](O)[C@H]2O)[C@H]1O)O[C@@H]1O[C@H](CO)[C@@H](O)[C@H](O)[C@H]1O[C@@H]1O[C@H](CO)[C@@H](O)[C@H](O)[C@H]1O [CAPSIANOSIDE II],> 1000,1000,> 1000,1000,1000,1000,1000,> 1000,1000,> 1000,1000,> 1000,1000,1000,> 1000,> 1000,1000,> 1000,1000
C[C@H](CCC1(O)O[C@H]2C[C@H]3[C@@H]4CC[C@H]5C[C@@H](O[C@@H]6O[C@H](CO)[C@H](O[C@@H]7O[C@H](CO)[C@@H](O)[C@H](O[C@@H]8OC[C@@H](O)[C@H](O)[C@H]8O)[C@H]7O[C@@H]7O[C@H](CO)[C@@H](O)[C@H](O)[C@H]7O)[C@H](O)[C@H]6O)CC[C@]5(C)[C@H]4CC[C@]3(C)[C@H]2[C@@H]1C)CO[C@@H]1O[C@H](CO)[C@@H](O)[C@H](O)[C@H]1O (stereo not given in full) [TIMOSAPONIN I2],> 1000,> 1000,> 1000,1000,1000,1000,1000,> 1000,1000,> 1000,1000,> 1000,1000,> 1000,> 1000,> 1000,1000,> 1000,1000
CC1=C(CC[C@@H](C)CO[C@@H]2O[C@H](CO)[C@@H](O)[C@H](O)[C@H]2O)O[C@H]2C[C@H]3[C@@H]4CC[C@H]5C[C@@H](O[C@@H]6O[C@H](CO)[C@H](O[C@@H]7O[C@H](CO)[C@@H](O)[C@H](O[C@@H]8O[C@H](CO)[C@@H](O)[C@H](O)[C@H]8O)[C@H]7O[C@@H]7O[C@H](CO)[C@@H](O)[C@H](O[C@@H]8O[C@H](CO)[C@@H](O)[C@H](O)[C@H]8O)[C@H]7O)[C@H](O)[C@H]6O)[C@H](O)C[C@]5(C)[C@H]4CC[C@]3(C)[C@@H]12 [Capsicoside F],> 1000,,> 1000,1000,1000,1000,1000,> 1000,,> 1000,1000,> 1000,1000,,> 1000,> 1000,1000,> 1000,
C[C@H](CCC1(O)O[C@H]2C[C@H]3[C@@H]4CC[C@H]5C[C@@H](O[C@@H]6O[C@H](CO)[C@H](O[C@@H]7O[C@H](CO)[C@@H](O)[C@H](O[C@@H]8OC[C@@H](O)[C@H](O)[C@H]8O)[C@H]7O[C@@H]7O[C@H](CO)[C@@H](O)[C@H](O[C@@H]8O[C@H](CO)[C@@H](O)[C@H](O)[C@H]8O)[C@H]7O)[C@H](O)[C@H]6O)CC[C@]5(C)[C@H]4CC[C@]3(C)[C@H]2[C@@H]1C)CO[C@@H]1O[C@H](CO)[C@@H](O)[C@H](O)[C@H]1O (stereo not given in full) [CAPSICOSIDE D],> 1000,> 1000,> 1000,1000,1000,1000,1000,> 1000,1000,> 1000,1000,> 1000,1000,> 1000,> 1000,> 1000,1000,> 1000,1000
COC1(CC[C@@H](C)CO[C@@H]2O[C@H](CO)[C@@H](O)[C@H](O)[C@H]2O)O[C@H]2C[C@H]3[C@@H]4CC[C@H]5C[C@@H](O[C@@H]6O[C@H](CO)[C@H](O[C@@H]7O[C@H](CO)[C@@H](O)[C@H](O[C@@H]8OC[C@@H](O)[C@H](O)[C@H]8O)[C@H]7O[C@@H]7O[C@H](CO)[C@@H](O)[C@H](O[C@@H]8O[C@H](CO)[C@@H](O)[C@H](O)[C@H]8O)[C@H]7O)[C@H](O)[C@H]6O)CC[C@]5(C)[C@H]4CC[C@]3(C)[C@H]2[C@@H]1C (stereo not given in full) [22-O-METHYL-CAPSICOSIDE D],> 1000,,> 1000,1000,1000,1000,1000,> 1000,,> 1000,1000,> 1000,1000,,> 1000,> 1000,1000,> 1000,
